How the values were obtained:
Adenosine receptor A1 [1] = target: T1, Adenosine receptor A1 (Rattus norvegicus, UniProt P25099); test: Binding affinity for Adenosine A1 receptor of rat forebrain
T1 sequence (P25099 whole entry): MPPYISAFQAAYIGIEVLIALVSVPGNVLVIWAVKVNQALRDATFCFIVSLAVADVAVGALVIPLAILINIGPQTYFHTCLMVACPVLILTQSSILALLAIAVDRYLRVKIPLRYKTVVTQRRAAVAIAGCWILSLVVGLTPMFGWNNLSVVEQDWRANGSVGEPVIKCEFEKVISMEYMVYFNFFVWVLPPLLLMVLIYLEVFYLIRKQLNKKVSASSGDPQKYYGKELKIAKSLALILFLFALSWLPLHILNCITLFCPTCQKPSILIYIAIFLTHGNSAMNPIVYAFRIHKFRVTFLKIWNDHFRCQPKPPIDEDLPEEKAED

Adenosine receptor A1 [2] = target: T2, Adenosine receptor A1 (Cavia porcellus, UniProt P47745); test: Binding affinity for Adenosine A1 receptor from Guinea pig membranes
T2 sequence (P47745 whole entry): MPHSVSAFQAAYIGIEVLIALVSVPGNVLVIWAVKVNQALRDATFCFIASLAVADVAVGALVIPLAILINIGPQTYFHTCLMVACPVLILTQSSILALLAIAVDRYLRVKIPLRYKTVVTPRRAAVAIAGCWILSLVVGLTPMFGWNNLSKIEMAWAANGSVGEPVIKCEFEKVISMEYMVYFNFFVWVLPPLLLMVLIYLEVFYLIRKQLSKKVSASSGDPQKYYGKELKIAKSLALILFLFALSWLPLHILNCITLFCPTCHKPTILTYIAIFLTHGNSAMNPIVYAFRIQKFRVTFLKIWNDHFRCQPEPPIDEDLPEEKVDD

Adenosine receptor A1 [3] = target: T3, Adenosine receptor A1 (Homo sapiens, UniProt P30542); test: Inhibition of binding to membranes from HEK293 cells expressing human Adenosine A1 receptor; format: cell membranes
T3 sequence (P30542 whole entry): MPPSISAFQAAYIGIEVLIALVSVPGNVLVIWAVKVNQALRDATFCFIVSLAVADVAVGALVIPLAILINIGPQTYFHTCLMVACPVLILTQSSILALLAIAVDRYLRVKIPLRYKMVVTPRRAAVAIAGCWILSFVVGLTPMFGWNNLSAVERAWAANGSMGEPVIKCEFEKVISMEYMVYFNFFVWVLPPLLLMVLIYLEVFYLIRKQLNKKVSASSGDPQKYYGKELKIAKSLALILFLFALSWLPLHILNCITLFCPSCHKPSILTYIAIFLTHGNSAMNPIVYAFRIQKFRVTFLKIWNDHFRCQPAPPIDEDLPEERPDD

Adenosine A2 receptor = Adenosine A2 receptor (Rattus norvegicus, UniProt P29276+P30543); test: Binding affinity for Adenosine A2 receptor from rat striatal membranes
Rattus norvegicus [4] = test: Potassium ion output (collected per 4 h) in Saline -Loaded Rats at 0.01 mg /kg intravenous dose; format: functional
Summary of the method: (§1)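 Sprague-Dawley rats (250-350 g), 2 h equilibration, then tail-vein dosing (vehicle 50% saline/40% PEG/10% ethanol, 1.0 mL/kg). This was followed at once by 40 mL/kg saline po. Urine collected 4 h in metabolic cages, volume by weight, Na⁺/K⁺ by flame photometry. n = 6-7 per dose, mean ± SEM, 1-way ANOVA with Bonferroni test versus vehicle.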

Rattus norvegicus [5] = test: Potassium ion output (collected per 4 h) in Saline -Loaded Rats at 0.1 mg /kg intravenous dose; format: functional; summary of the method: as §1
Rattus norvegicus [6] = test: Potassium ion output (collected per 4 h) in Saline -Loaded Rats at 1.0 mg /kg intravenous dose; format: functional; summary of the method: as §1
Rattus norvegicus [7] = test: Sodium ion output (collected per 4 h) in Saline -Loaded Rats at 0.01 mg /kg intravenous dose; format: functional; summary of the method: as §1
Rattus norvegicus [8] = test: Sodium ion output (collected per 4 h) in Saline -Loaded Rats at 0.1 mg /kg intravenous dose; format: functional; summary of the method: as §1
Rattus norvegicus [9] = test: Sodium ion output (collected per 4 h) in Saline -Loaded Rats at 1.0 mg /kg intravenous dose; format: functional; summary of the method: as §1
Rattus norvegicus [10] = test: Urine output (collected per 4 h) in Saline -Loaded Rats at 0.01 mg /kg intravenous dose; format: functional; summary of the method: as §1
Rattus norvegicus [11] = test: Urine output (collected per 4 h) in Saline -Loaded Rats at 0.1 mg /kg intravenous dose; format: functional; summary of the method: as §1
Rattus norvegicus [12] = test: Urine output (collected per 4 h) in Saline -Loaded Rats at 1.0 mg /kg intravenous dose; format: functional; summary of the method: as §1

SMILES: CCCn1c(=O)c2nc(C3CC4CC3C3OC43)[nH]c2n(CCC)c1=O (stereo in doubt)
- Ki (Adenosine receptor A1 [1]): 1.43 nM
- Ki (Adenosine receptor A1 [2]): 3.15 nM
- Ki (Adenosine receptor A1 [3]): 0.82 nM
- Ki (Adenosine A2 receptor): 309 nM
- K+ output (Rattus norvegicus [4]): 1.1 mmol/kg
- K+ output (Rattus norvegicus [5]): 1.22 mmol/kg
- K+ output (Rattus norvegicus [6]): 1.42 mmol/kg
- Na+ output (Rattus norvegicus [7]): 3.54 mmol/kg
- Na+ output (Rattus norvegicus [8]): 5.14 mmol/kg
- Na+ output (Rattus norvegicus [9]): 6.54 mmol/kg
- Urine output (Rattus norvegicus [10]): 23.2 mL/kg
- Urine output (Rattus norvegicus [11]): 33 mL/kg
- Urine output (Rattus norvegicus [12]): 43.2 mL/kg

SMILES: CCCn1c(=O)c2nc(C3CC4CC3C3OC43)[nH]c2n(CCC)c1=O (stereo in doubt; 8)
- Ki (Adenosine receptor A1 [1]): 5.12 nM
- Ki (Adenosine receptor A1 [2]): 3.17 nM
- Ki (Adenosine receptor A1 [3]): 0.8 nM
- Ki (Adenosine A2 receptor): 551 nM
- K+ output (Rattus norvegicus [4]): 0.97 mmol/kg
- K+ output (Rattus norvegicus [5]): 0.89 mmol/kg
- K+ output (Rattus norvegicus [6]): 1.84 mmol/kg
- Na+ output (Rattus norvegicus [7]): 3.8 mmol/kg
- Na+ output (Rattus norvegicus [8]): 4.56 mmol/kg
- Na+ output (Rattus norvegicus [9]): 5.99 mmol/kg
- Urine output (Rattus norvegicus [10]): 26.8 mL/kg
- Urine output (Rattus norvegicus [11]): 31.3 mL/kg
- Urine output (Rattus norvegicus [12]): 44.1 mL/kg

SMILES: CCCn1c(=O)c2nc(C3CC4CC3C3OC43)[nH]c2n(CCC)c1=O (stereo in doubt; 12)
- Ki (Adenosine receptor A1 [1]): 0.67 nM
- Ki (Adenosine receptor A1 [2]): 1.43 nM
- Ki (Adenosine receptor A1 [3]): 0.45 nM
- Ki (Adenosine A2 receptor): 1250 nM
- K+ output (Rattus norvegicus [4]): 0.75 mmol/kg
- K+ output (Rattus norvegicus [5]): 1.34 mmol/kg
- K+ output (Rattus norvegicus [6]): 1.09 mmol/kg
- Na+ output (Rattus norvegicus [7]): 3.02 mmol/kg
- Na+ output (Rattus norvegicus [8]): 5.29 mmol/kg
- Na+ output (Rattus norvegicus [9]): 5.86 mmol/kg
- Urine output (Rattus norvegicus [10]): 21.7 mL/kg
- Urine output (Rattus norvegicus [11]): 35.1 mL/kg
- Urine output (Rattus norvegicus [12]): 37.1 mL/kg

SMILES: CCCn1c(=O)c2nc(C34CC5CC(CC3C5)C4)[nH]c2n(CCC)c1=O [ROLOFYLLINE]
- Ki (Adenosine A2 receptor): 510 nM

Source: ChEMBL document CHEMBL1130053, “Synthesis and biological evaluation of the enantiomers of the potent and selective A1-adenosine antagonist 1,3-dipropyl-8-[2-(5,6-epoxynorbonyl)]-xanthine” (J Med Chem, 1997)
